Experiments:
Type in all cases: functional
[1] = Antioxidant activity assessed as reduction of […]/ferricyanide complex after 20 mins by spectrophotometry
Outline: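 Compounds (1.6–6.25 mM) mixed with 0.2 M phosphate buffer, pH 6.6, and 1% potassium ferricyanide, 20 min at 50 °C. Stopped with 1% TCA and centrifuged at 2790 g for 10 min. Supernatant plus water and 0.1% FeCl3 read at 700 nm. EC50 is the concentration giving absorbance 0.5. Mean ± SD of triplicates.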

[2] = Antioxidant activity assessed as inhibition of Fe(3+)/ascorbate-induced lipid peroxidation in liposomes after 1 hr by TBARS assay
Outline: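 Lecithin liposomes were sonicated in 10 mmol/L phosphate buffer, pH 7.4. Final mix: 3.08 mg liposome/mL, 123.2 µmol FeCl3, 123.2 µmol ascorbic acid, test compound 0.025–0.4 mM. Incubated 1 h at 37 °C. MDA measured by TBA reaction; n-butanol layer read at 532 nm against a lecithin-free blank. EC50 is the concentration reducing TBARS to 50% of control.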

[3] = Antioxidant activity assessed as trolox equivalent of ABTS free radical scavenging activity after 6 mins by […]
Outline: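 ABTS radical cation solution was added to compounds (0.2–6.25 mM). Decrease in absorbance at 734 nm was read exactly 6 min after mixing, with ethanol blanks. A Trolox standard curve (final 0–20 µM in ethanol) gives TEAC, the mM Trolox equivalent to 1 mM compound. Run in triplicate.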

[4] = system: Radical scavenging activity; experiment: Antioxidant activity assessed as DPPH radical scavenging activity after 30 mins by spectrophotometry
Outline: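 Test compounds (0.2–6.25 mM) dissolved in DMSO, added to 6×10^-5 M methanolic DPPH. Mixture held 30 min at room temperature in the dark, then absorbance read at 517 nm against methanol. Scavenging % = [1 − A_sample/A_control] × 100, with a negative control lacking sample. Triplicates averaged; EC50 taken from dose–response.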

SMILES | EC50 [1] [µM] | EC50 [2] [µM] | EC50 [3] [µM] | EC50 [4] [µM]
O=C1Nc2ccc([N+](=O)[O-])cc2C12Nc1ccccc1S2 (stereo not given) | 800 | 87 | 1630 | 1300
CN1C(=O)C2(Nc3ccccc3S2)c2cc(Br)ccc21 (stereo not given) | 4220 | 34 | 1040 | 1010
Cc1ccc2c(c1)C1(Nc3ccccc3S1)C(=O)N2C (stereo not given) | 700 | 34 | 980 | 980
CN1C(=O)C2(Nc3ccccc3S2)c2cc([N+](=O)[O-])ccc21 (stereo not given) | 5140 | 92 | 1340 | 1270
Cc1c(C)c2c(c(C)c1O)CC[C@@](C)(CCC[C@H](C)CCC[C@H](C)CCCC(C)C)O2 [ALPHA-TOCOPHEROL] | 1950 | 153 | 1200 | 350
